Measurements reported in ChEMBL document CHEMBL3992517 (J Med Chem, 2017).
Active and inactive are the calls of the source. No cut-off for these calls is given here.

Columns and labels:
[1] = system: K562; assay: Antiproliferative activity against human K562 cells after 48 hrs by Alamar blue dye based neubauer hemocytometer method; type: functional, cell-based; settings: K562, 48 h
Summary of the method: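 K562 human chronic myelogenous leukemia cells, mycoplasma-negative, grown at 37 °C in 5% CO2 in RPMI 1640 with 10% FBS, penicillin/streptomycin and L-glutamine. Cells were exposed to compound for 48 h and then counted on a Neubauer hemocytometer. IC50 is the concentration giving 50% growth inhibition, taken as the mean of at least three independent determinations (SD < 10%).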

[2] = (§1) Inhibition of porcine tubulin polymerization after 45 mins by turbidometric method; set-up: species or system Sus scrofa
[3] = target: Tubulin beta-5 chain (Homo sapiens) (UniProt P07437); assay: Competitive binding affinity to beta-tubulin in human K562 cells assessed as disappearance of EBI-protein adducts at 20 to 40 uM preincubated for 2 hrs followed by EBI addition measured after 1.5 hrs by Western blot analysis; type: cell-based
Tubulin beta-5 chain (Homo sapiens), sequence (P07437 whole entry): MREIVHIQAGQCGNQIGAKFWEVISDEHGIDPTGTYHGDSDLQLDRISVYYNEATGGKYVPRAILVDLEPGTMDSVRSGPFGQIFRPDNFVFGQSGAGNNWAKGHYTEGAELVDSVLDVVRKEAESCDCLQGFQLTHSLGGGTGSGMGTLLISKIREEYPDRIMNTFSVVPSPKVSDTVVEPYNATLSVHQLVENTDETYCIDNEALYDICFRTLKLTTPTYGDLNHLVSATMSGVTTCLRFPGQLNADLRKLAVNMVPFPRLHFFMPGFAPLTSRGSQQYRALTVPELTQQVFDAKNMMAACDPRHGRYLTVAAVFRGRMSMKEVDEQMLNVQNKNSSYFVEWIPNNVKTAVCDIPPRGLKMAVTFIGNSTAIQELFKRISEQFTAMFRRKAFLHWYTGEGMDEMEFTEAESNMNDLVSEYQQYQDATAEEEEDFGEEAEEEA

[4] = system: SK-BR-3; assay: Antiproliferative activity against human SK-BR-3 cells after 72 hrs by SRB assay; type: functional; settings: SK-BR-3, 72 h
Summary of the method: (§2)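 Cell panel screen (93 tumour lines listed in text; 94 in the table), run to the DTP NCI sulforhodamine B protocol. Concentrations from 0.0001 to 10 µM. GI50 is the molar concentration giving 50% growth inhibition relative to the initial seeding number, taken from log-transformed data. zScore is reported per cell line.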

[5] = system: PBMC; assay: Cytotoxicity against human PBMC after 72 hrs by SRB assay; type: cell-based
Summary of the method: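 Resting, non-proliferating peripheral blood mononuclear cells were included in the panel and quantified by sulforhodamine B staining.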

[6] = system: SK-N-AS; assay: Antiproliferative activity against human SK-N-AS cells after 72 hrs by SRB assay; type: functional; summary of the method: as §2
[7] = species on record: Sus scrofa; assay: as §1
[8] = system: IMR-90; assay: Antiproliferative activity against human IMR90 cells after 72 hrs by SRB assay; type: functional; settings: IMR-90, 72 h; summary of the method: as §2
[9] = system: JAR; assay: Antiproliferative activity against human JAR cells after 72 hrs by SRB assay; type: functional; summary of the method: as §2
[10] = system: K562; assay: Cell cycle arrest in human K562 cells assessed as accumulation at G2/M phase up to 30 nM after 24 hrs by propidium iodide staining-based flow cytometry
[11] = system: SK-LMS-1; assay: Antiproliferative activity against human SKLMS1 cells after 72 hrs by SRB assay; type: functional; settings: SK-LMS-1, 72 h; summary of the method: as §2
[12] = Antiproliferative activity against human CLS439 cells after 72 hrs by SRB assay; type: functional; settings: CLS439, 72 h; summary of the method: as §2
[13] = system: Caco-2; assay: Antiproliferative activity against human Caco2 cells after 72 hrs by SRB assay; type: functional; settings: Caco-2, 72 h; summary of the method: as §2
[14] = system: COLO-678; assay: Antiproliferative activity against human COLO-678 cells after 72 hrs by SRB assay; type: functional; settings: COLO-678, 72 h; summary of the method: as §2
[15] = system: NCI-H82; assay: Antiproliferative activity against human NCI-H82 cells after 72 hrs by SRB assay; type: functional; settings: NCI-H82, 72 h; summary of the method: as §2
[16] = system: HT-29; assay: Antiproliferative activity against human HT-29 cells after 72 hrs by SRB assay; type: functional; settings: HT-29, 72 h; summary of the method: as §2
[17] = system: RD; assay: Antiproliferative activity against human RD cells after 72 hrs by SRB assay; type: functional; summary of the method: as §2
[18] = system: MG-63; assay: Antiproliferative activity against human MG63 cells after 72 hrs by SRB assay; type: functional; settings: MG-63, 72 h; summary of the method: as §2
[19] = system: NCI-H292; assay: Antiproliferative activity against human NCI-H292 cells after 72 hrs by SRB assay; type: functional; settings: NCI-H292, 72 h; summary of the method: as §2
[20] = system: PANC-1; assay: Antiproliferative activity against human PANC1 cells after 72 hrs by SRB assay; type: functional; settings: PANC-1, 72 h; summary of the method: as §2
[21] = system: JIMT-1; assay: Antiproliferative activity against human JIMT1 cells after 72 hrs by SRB assay; type: functional; settings: JIMT-1, 72 h; summary of the method: as §2
[22] = system: Panc1005; assay: Antiproliferative activity against human Panc 10.05 cells after 72 hrs by SRB assay; type: functional; settings: Panc1005, 72 h; summary of the method: as §2

SMILES | IC50 [1] | IC50 [2] | also measured
c1ccc2c(c1)Nc1ccccc1O2 [PHENOXAZINE] | 16800 nM | – | –
COc1ccc(N2CCN(C(=O)N3c4ccccc4Sc4ccccc43)CC2)cc1 | 3700 nM | – | –
O=C(N1CCN(c2ccc([N+](=O)[O-])cc2)CC1)N1c2ccccc2Oc2ccccc21 | > 70000 nM | > 10000 nM | –
COc1cccc(CNC(=O)N2c3ccccc3Oc3ccccc32)c1 | 6000 nM | 8530 nM | –
COc1ccccc1N1CCN(C(=O)N2c3ccccc3Sc3ccccc32)CC1 | 20 nM | 600 nM | Activity [3]: Active
COc1ccc(N2CCN(C(=O)Nc3ccccc3Oc3ccccc3)CC2)cc1 | > 10000 nM | > 10000 nM | –
COc1cccc(N2CCN(C(=O)N3c4ccccc4Sc4ccc(Cl)cc43)CC2)c1 | 30 nM | 920 nM | –
COc1ccccc1N1CCN(C(=O)N2c3cc(Cl)ccc3Oc3ccc(Cl)cc32)CC1 | 130 nM | 1190 nM | –
COc1ccc(CNC(=O)N2c3ccccc3Oc3ccccc32)cc1 | 19000 nM | 9000 nM | –
COc1ccc(N2CCN(C(=O)N3c4ccccc4Sc4ccc(Cl)cc43)CC2)cc1 | 1900 nM | > 10000 nM | –
Cc1ccc(N2CCN(C(=O)N3c4ccccc4Oc4ccccc43)CC2)cc1 | 1390 nM | – | –
COc1cccc(N2CCN(C(=O)N3c4ccccc4C=Cc4ccccc43)CC2)c1 | 940 nM | 3560 nM | –
O=C(N1CCN(c2ccc(Cl)cc2)CC1)N1c2ccccc2Oc2ccccc21 | 630 nM | 830 nM | –
N#Cc1ccc(N2CCN(C(=O)N3c4ccccc4Sc4ccccc43)CC2)cc1 | 390 nM | – | –
COc1ccc(N2CCN(C(=O)N3c4ccccc4Oc4cc(C#N)ccc43)CC2)cc1 | 3700 nM | 3380 nM | –
O=C(N1CCN(c2ccc(C(F)(F)F)cc2)CC1)N1c2ccccc2Oc2ccccc21 | > 60000 nM | > 10000 nM | –
COc1cccc(N2CCN(C(=O)N3c4ccccc4Oc4ccc(Cl)cc43)CC2)c1 | 30 nM | 800 nM | –
CC[C@]1(O)C[C@H]2CN(CCc3c([nH]c4ccccc34)[C@@](C(=O)OC)(c3cc4c(cc3OC)N(C)[C@H]3[C@@](O)(C(=O)OC)[C@H](OC(C)=O)[C@]5(CC)C=CCN6CC[C@]43[C@@H]65)C2)C1 | 1 nM | – | –
COc1ccccc1N1CCN(C(=O)N2c3ccccc3Sc3ccc(Cl)cc32)CC1 | 90 nM | 510 nM | –

SMILES | IC50 [1] | IC50 [2] | also measured
COc1cccc(N2CCN(C(=O)N3c4ccccc4Oc4ccccc43)CC2)c1 | 20 nM | 690 nM | –
N#Cc1ccc(N2CCN(C(=O)N3c4ccccc4Oc4ccccc43)CC2)cc1 | > 20000 nM | > 10000 nM | –
COc1ccccc1N1CCN(C(=O)Nc2ccccc2Oc2ccccc2)CC1 | > 10000 nM | > 10000 nM | –
COc1ccccc1N1CCN(C(=O)N2c3ccccc3C=Cc3ccccc32)CC1 | 450 nM | 2830 nM | –
O=C(N1CCN(c2ccccc2)CC1)N1c2ccccc2Oc2ccccc21 | 30 nM | 1380 nM | –
COc1cccc(N2CCN(C(=O)N3c4ccccc4Sc4ccccc43)CC2)c1 | 20 nM | 550 nM | –
COc1cccc(N2CCN(C(=O)N3c4ccccc4Oc4cc(C#N)ccc43)CC2)c1 | 7 nM | 360 nM | GI50 [4]: 1.5 nM; Activity [5]: Non-Toxic; GI50 [6]: 1.4 nM; inhibition [7]: Dose-dependent effect; GI50 [8]: 1.6 nM; GI50 [9]: 1.7 nM; Activity [10]: Active; GI50 [11]: 5.9 nM; GI50 [12]: 7.8 nM; GI50 [13]: 7.9 nM; GI50 [14]: 7.5 nM; GI50 [15]: 1.6 nM; GI50 [16]: 6.4 nM; GI50 [17]: 1.7 nM; GI50 [18]: 1.5 nM; GI50 [19]: 6.7 nM; GI50 [20]: 6.5 nM; GI50 [21]: 5.9 nM; GI50 [22]: 1.7 nM
COc1cccc(N2CCN(C(=O)N(c3ccccc3)c3ccccc3)CC2)c1 | 18000 nM | > 10000 nM | –
COc1cccc(N2CCN(C(=O)N3c4cc(Cl)ccc4Oc4ccc(Cl)cc43)CC2)c1 | 180 nM | 900 nM | –
COc1ccccc1N1CCN(C(=O)N2c3ccccc3Oc3cc(C#N)ccc32)CC1 | 30 nM | 320 nM | –
COc1ccc(N2CCN(C(=O)N3c4ccccc4Oc4ccccc43)CC2)cc1 | 3130 nM | 14300 nM | –
COc1ccccc1N1CCN(C(=O)N2c3ccccc3Oc3ccccc32)CC1 | 20 nM | 640 nM | –
COc1ccccc1N1CCN(C(=O)N2c3ccccc3CCc3ccccc32)CC1 | 840 nM | 10700 nM | –
COc1ccccc1N1CCN(CC(=O)N2c3ccccc3Oc3ccccc32)CC1 | 9000 nM | > 10000 nM | –
COc1cccc(N2CCN(C(=O)Nc3ccccc3Oc3ccccc3)CC2)c1 | > 10000 nM | > 10000 nM | –
COc1cccc(N2CCN(CC(=O)N3c4ccccc4Oc4ccccc43)CC2)c1 | 5000 nM | > 10000 nM | –
COc1ccccc1N1CCN(C(=O)N2c3ccccc3Oc3ccc(Cl)cc32)CC1 | 30 nM | 620 nM | –
O=C(N1CCN(c2ccccc2)CC1)N1c2ccccc2Sc2ccccc21 | 130 nM | 810 nM | –
COc1ccc(NC(=O)N2c3ccccc3Oc3ccccc32)cc1 | > 80000 nM | > 10000 nM | –
